Measurements taken from ChEMBL document CHEMBL1777805, “2-Arylmethylaminomethyl-5,6-dihydroxychromone derivatives with selective anti-HCV activity” (Bioorg Med Chem Lett, 2011).

Columns and labels:
Hepatitis C virus = assay: Antiviral activity against HCV in human HuH7 cells assessed as inhibition of RNA replication after 4 days by FRET-based assay; type: functional, organism-based, Hepacivirus hominis; conditions: Huh-7, 96 h
Outline: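 Huh-7 cells carrying an HCV replicon were seeded at 5 × 10³/well in complete DMEM with 500 µg/mL G418 and held 24 h at 37 °C, 5% CO₂. The medium was then refreshed and compounds were added at 0.1–100 µM (seven levels) from DMSO stock. After 4 days at 37 °C, cells were lysed. NS3 protease FRET signal was read at 340 ex/490 em. IFN-α2b (10000 units/well) served as positive control.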

[1] = Cytotoxicity against human HuH7 cells assessed as reduction in cell proliferation; type: cell-based, Huh-7

Row | Compound | EC50 (Hepatitis C virus) [µM] | CC50 [1] [µM]
1 | O=c1cc(CNCc2cccc(F)c2)oc2ccc(O)c(O)c12 | > 100 | > 100
2 | O=c1cc(CNCc2cccc(Br)c2)oc2ccc(O)c(O)c12 | 3.6 | > 100
3 | O=c1cc(CNCc2cccc(I)c2)oc2ccc(O)c(O)c12 | 7.3 | > 100
4 | O=c1cc(CNCc2cccc([N+](=O)[O-])c2)oc2ccc(O)c(O)c12 | > 100 | > 100
5 | O=c1cc(CNCc2ccc(F)cc2)oc2ccc(O)c(O)c12 | > 100 | > 100
6 | O=c1cc(CNCc2ccc(Br)cc2)oc2ccc(O)c(O)c12 | > 100 | > 100
7 | O=c1cc(CNCc2ccc(I)cc2)oc2ccc(O)c(O)c12 | 4.1 | 41.7
8 | O=c1cc(CNCc2ccc(O)cc2)oc2ccc(O)c(O)c12 | > 100 | 62.7
9 | O=c1cc(CNCc2ccc([N+](=O)[O-])cc2)oc2ccc(O)c(O)c12 | > 100 | 73.3
10 | O=c1cc(CNCc2ccc(Cl)cc2)oc2ccc(O)c(O)c12 | > 100 | > 100

Now from value to molecule, other results behind:

Row | EC50 (Hepatitis C virus) [µM] | Compound | CC50 [1] [µM]
11 | > 100 | O=c1cc(CNCc2ccccc2)oc2ccc(O)c(O)c12 | > 100
12 | > 100 | O=c1cc(CNCc2ccccc2Cl)oc2ccc(O)c(O)c12 | > 100
13 | > 100 | O=c1cc(CNCc2ccccc2Br)oc2ccc(O)c(O)c12 | > 100
14 | 6.3 | O=c1cc(CNCc2ccccc2I)oc2ccc(O)c(O)c12 | 87.3
15 | > 100 | O=c1cc(CNCc2ccccc2O)oc2ccc(O)c(O)c12 | > 100
16 | > 100 | O=c1cc(CNCc2ccccc2[N+](=O)[O-])oc2ccc(O)c(O)c12 | 41.3
17 | 1.2 | Cc1ccccc1CNCc1cc(=O)c2c(O)c(O)ccc2o1 | 52.2
18 | > 100 | O=c1cc(CNCc2cccc(O)c2)oc2ccc(O)c(O)c12 | > 100
19 | 2 | Cc1cccc(CNCc2cc(=O)c3c(O)c(O)ccc3o2)c1 | > 100
20 | 5.7 | Cc1ccc(CNCc2cc(=O)c3c(O)c(O)ccc3o2)cc1 | > 100
21 | 14 | O=c1cc(CNCc2cccc(Cl)c2)oc2ccc(O)c(O)c12 | > 100
